Values after ≈ are worked out from the molar mass of the structure shown.

In one assay the test system is Pseudomonas aeruginosa. Description: Antibacterial activity against Pseudomonas aeruginosa after 24 to 28 hrs by agar diffusion method. It is filed as functional. In general terms: A growth-free zone around the sample is the usual read-out of agar diffusion tests.
The next assay deals with Trichoderma viride. Kind of assay: Antifungal activity against Trichoderma viride after 5 days by agar diffusion method. The assay is classed as functional. As to conditions: 120 h.
Another assay has as its system Aspergillus flavus. Description: Antifungal activity against Aspergillus flavus after 5 days by agar diffusion method. Conditions: 120 h. It is filed as functional.
The next assay concerns Bacillus subtilis. Description: Antibacterial activity against Bacillus subtilis after 24 to 28 hrs by agar diffusion method. The assay is classed as functional.
For the next assay, the system named is HEK293. Description: Cytotoxicity against human HEK293 cells after 48 hrs by MTT assay. Conditions: HEK293, 48 h. The assay is classed as cell-based. In short, it runs like this: (§1)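 Cells kept in a humidified 5% CO2 incubator. Compounds diluted in culture medium and added to wells alongside a vehicle control. After MTT, supernatant removed, formazan dissolved in DMSO, and absorbance read at 540 nm. Percentage growth inhibition calculated. At least three independent assays.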
On the technique in general: Tetrazolium dyes change colour on reduction, which living cells bring about.

The test system of a further assay is MCF7. Kind of assay: Cytotoxicity against human estrogen receptor-positive MCF7 cells after 48 hrs by MTT assay. The assay is classed as functional, cell-based. Conditions: MCF7, 48 h. In short, it runs like this: as §1
For another assay, the system named is Lactococcus lactis. Description: Antibacterial activity against Streptococcus lactis after 24 to 28 hrs by agar diffusion method. The assay is classed as functional.
A further assay has as its system Escherichia coli. Kind of assay: Antibacterial activity against Escherichia coli after 24 to 28 hrs by agar diffusion method. It is filed as functional.
Another assay relates to MDA-MB-231. Kind of assay: Cytotoxicity against human estrogen receptor-negative MDA-MB-231 cells after 48 hrs by MTT assay. As to conditions: MDA-MB-231, 48 h. The assay is classed as functional, cell-based. In a few lines:
as §1

For the compound `Cc1noc2c1N=C(c1ccccc1)CC(c1cc(Cc3ccc(O)c(C4CC(c5ccccc5)=Nc5c(C)noc5C4)c3)ccc1O)C2` (stereo not given), the minimum inhibitory concentration (MIC) came out at 35 µg/mL (≈ 53.9 µM) against Pseudomonas aeruginosa; 40 µg/mL (≈ 61.7 µM) against Trichoderma viride; 40 µg/mL (≈ 61.7 µM) in the assay on Aspergillus flavus; 35 µg/mL (≈ 53.9 µM) in the assay on Bacillus subtilis; 40 µg/mL (≈ 61.7 µM) against Lactococcus lactis; 40 µg/mL (≈ 61.7 µM) in the assay with Escherichia coli. In addition, the IC50 came to 85.4 µM in the assay with HEK293, 80.6 µM in the assay with MCF7 and 82.6 µM in the assay on MDA-MB-231.

For the compound `Cc1noc2c1N=C(c1ccc(Br)cc1)CC(c1cc(Cc3ccc(O)c(C4CC(c5ccc(Br)cc5)=Nc5c(C)noc5C4)c3)ccc1O)C2` (stereo not given), the MIC in the assay on Pseudomonas aeruginosa is 30 µg/mL (≈ 37.2 µM); with Trichoderma viride it was 32 µg/mL (≈ 39.7 µM); in the assay with Aspergillus flavus it was 30 µg/mL (≈ 37.2 µM); in the assay on Bacillus subtilis, 30 µg/mL (≈ 37.2 µM); in the assay on Lactococcus lactis, 25 µg/mL (≈ 31 µM); against Escherichia coli, 27 µg/mL (≈ 33.5 µM). Moreover, the values for the IC50 in the assay on HEK293, with MCF7 and with MDA-MB-231 were 54.5 µM, 34.2 µM and 51.2 µM, respectively.

As to `Cc1noc2c1N=C(c1ccc([N+](=O)[O-])cc1)CC(c1cc(Cc3ccc(O)c(C4CC(c5ccc([N+](=O)[O-])cc5)=Nc5c(C)noc5C4)c3)ccc1O)C2` (stereo not given), the minimal inhibitory concentration (MIC) is 28 µg/mL (≈ 37.9 µM) in the assay with Pseudomonas aeruginosa; 30 µg/mL (≈ 40.6 µM) in the assay with Trichoderma viride; 30 µg/mL (≈ 40.6 µM) against Aspergillus flavus; 30 µg/mL (≈ 40.6 µM) in the assay with Bacillus subtilis; 26 µg/mL (≈ 35.2 µM) in the assay with Lactococcus lactis; 28 µg/mL (≈ 37.9 µM) against Escherichia coli. Moreover, the concentration for half-maximal inhibition (IC50) in the assay with HEK293 was 55.6 µM; in the assay on MCF7, 36.3 µM; in the assay with MDA-MB-231 it was 53.4 µM.

Take `Cc1noc2c1N=C(c1ccc(Cl)cc1)CC(c1cc(Cc3ccc(O)c(C4CC(c5ccc(Cl)cc5)=Nc5c(C)noc5C4)c3)ccc1O)C2` (stereo not given): the MIC in the assay on Pseudomonas aeruginosa was 30 µg/mL (≈ 41.8 µM); against Trichoderma viride it was 30 µg/mL (≈ 41.8 µM); with Aspergillus flavus, 32 µg/mL (≈ 44.6 µM); against Bacillus subtilis, 28 µg/mL (≈ 39 µM); against Lactococcus lactis, 25 µg/mL (≈ 34.8 µM); in the assay with Escherichia coli, 28 µg/mL (≈ 39 µM). Further, the IC50 came to 53.3 µM in the assay with HEK293, 30.4 µM with MCF7 and 52.5 µM with MDA-MB-231.

As for `COc1ccc(C2=Nc3c(C)noc3CC(c3cc(Cc4ccc(O)c(C5CC(c6ccc(OC)cc6)=Nc6c(C)noc6C5)c4)ccc3O)C2)cc1` (stereo not given), the MIC in the assay on Pseudomonas aeruginosa is 32 µg/mL (≈ 45.1 µM); against Trichoderma viride it was 40 µg/mL (≈ 56.4 µM); against Aspergillus flavus, 35 µg/mL (≈ 49.4 µM); in the assay on Bacillus subtilis, 35 µg/mL (≈ 49.4 µM); in the assay with Lactococcus lactis, 30 µg/mL (≈ 42.3 µM); with Escherichia coli, 35 µg/mL (≈ 49.4 µM). For the same compound, the IC50 in the assay with HEK293 came out at 57.4 µM; with MCF7 it was 40.4 µM; in the assay with MDA-MB-231, 58.1 µM.

As to `Cc1ccc(C2=Nc3c(C)noc3CC(c3cc(Cc4ccc(O)c(C5CC(c6ccc(C)cc6)=Nc6c(C)noc6C5)c4)ccc3O)C2)cc1` (stereo not given), the minimal inhibitory concentration (MIC) in the assay on Pseudomonas aeruginosa was determined as 40 µg/mL (≈ 59.1 µM); against Trichoderma viride, 38 µg/mL (≈ 56.1 µM); against Aspergillus flavus, 35 µg/mL (≈ 51.7 µM); with Bacillus subtilis, 35 µg/mL (≈ 51.7 µM); with Lactococcus lactis, 32 µg/mL (≈ 47.3 µM); against Escherichia coli it was 35 µg/mL (≈ 51.7 µM). Moreover, the IC50 with HEK293 was 63.4 µM; in the assay on MCF7, 42.3 µM; in the assay on MDA-MB-231 it was 61.1 µM.

Turning to `Cc1noc2c1N=C(c1ccccc1O)CC(c1cc(Cc3ccc(O)c(C4CC(c5ccccc5O)=Nc5c(C)noc5C4)c3)ccc1O)C2` (stereo not given), the MIC against Pseudomonas aeruginosa turned out to be 38 µg/mL (≈ 55.8 µM); against Trichoderma viride it was 40 µg/mL (≈ 58.8 µM); in the assay with Aspergillus flavus, 38 µg/mL (≈ 55.8 µM); with Bacillus subtilis, 38 µg/mL (≈ 55.8 µM); with Lactococcus lactis, 35 µg/mL (≈ 51.4 µM); in the assay on Escherichia coli, 36 µg/mL (≈ 52.9 µM). Besides, the IC50 with HEK293 was 65.5 µM; with MCF7, 44.3 µM; in the assay on MDA-MB-231 it was 63.4 µM.

Consider `Cc1noc2c1N=C(c1ccco1)CC(c1cc(Cc3ccc(O)c(C4CC(c5ccco5)=Nc5c(C)noc5C4)c3)ccc1O)C2` (stereo not given), for which the minimal inhibitory concentration (MIC) against Pseudomonas aeruginosa was determined as 14 µg/mL (≈ 22.3 µM); in the assay with Trichoderma viride, 16 µg/mL (≈ 25.4 µM); in the assay with Aspergillus flavus, 20 µg/mL (≈ 31.8 µM); against Bacillus subtilis, 20 µg/mL (≈ 31.8 µM); against Lactococcus lactis, 22 µg/mL (≈ 35 µM); in the assay with Escherichia coli it was 16 µg/mL (≈ 25.4 µM). In addition, the 50% inhibitory concentration (IC50) worked out at 30.2 µM in the assay with HEK293, 12.5 µM with MCF7 and 10.3 µM with MDA-MB-231.

Consider `Cc1noc2c1N=C(c1cccs1)CC(c1cc(Cc3ccc(O)c(C4CC(c5cccs5)=Nc5c(C)noc5C4)c3)ccc1O)C2` (stereo not given), for which the MIC in the assay with Pseudomonas aeruginosa was 12 µg/mL (≈ 18.2 µM); against Trichoderma viride, 14 µg/mL (≈ 21.2 µM); in the assay with Aspergillus flavus it was 15 µg/mL (≈ 22.7 µM); with Bacillus subtilis, 19 µg/mL (≈ 28.8 µM); against Lactococcus lactis it was 20 µg/mL (≈ 30.3 µM); with Escherichia coli, 14 µg/mL (≈ 21.2 µM). In addition, the half-inhibitory concentration (IC50) in the assay on HEK293 amounted to 10.3 µM; with MCF7, 10.2 µM; in the assay with MDA-MB-231 it was 18.2 µM.

As to `CCn1cc(C(=O)O)c(=O)c2ccc(C)nc21` [NALIDIXIC ACID], the MIC was 30 µg/mL (≈ 129 µM) against Pseudomonas aeruginosa, 30 µg/mL (≈ 129 µM) in the assay on Bacillus subtilis, 25 µg/mL (≈ 108 µM) in the assay with Lactococcus lactis and 28 µg/mL (≈ 121 µM) in the assay with Escherichia coli.

For orientation: MIC means the lowest concentration that inhibits growth of the organism. Lower therefore signals a more susceptible organism. As a reminder, the IC50 is the point on the concentration scale where inhibition reaches its midpoint.

The values above are taken from ChEMBL document CHEMBL1949646, “Design, synthesis, in vitro antimicrobial and anticancer activity of novel methylenebis-isoxazolo[4,5-b]azepines derivatives” (Eur J Med Chem, 2012).
